Data as given in ChEMBL document CHEMBL2375295, “Site-specific and far-red-light-activatable prodrug of combretastatin A-4 using photo-unclick chemistry” (J Med Chem, 2013).
Activity calls are given as the source filed them. The calls are words filed in the database; no cut-off is given here.

Assays:
MCF7 [1] = experiment: Darktoxicity against human MCF7 cells incubated for 24 hrs followed by 30 mins incubation in dark measured after 3 days by MTT assay; format: cell-based
Method in brief: (§1)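 MCF-7 cells were grown in α-MEM with 10% bovine growth serum, seeded at 5000/well and grown 24 h at 37 °C, 5% CO2. Compounds were diluted from 2 mM DMSO stocks into medium and incubated 24 h. Phototoxicity plates were shaken and irradiated at 690 nm, 5.6 mW/cm2 for 30 min. Dark plates were kept unlit for 30 min. After 3 days, MTT viability was read at A570 minus A650 and expressed as % of untreated.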

Mus musculus [2] = experiment: Biodistribution in nu/nu mouse at 24 umol/kg, ip followed by irradiation with diode laser light for 1.5 hrs measured after 10 to 30 mins by optical imaging analysis; format: ADME, organism-based; conditions: in vivo
Method in brief: (§2)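 The FRET probe was formulated as a Tween 80 paste, extracted into 5% dextrose, filtered, and quantified by CMP absorbance. It was given at 24 μmol/kg ip. At 1.5 h the neck region was irradiated with a 690 nm diode laser at 500 mW/cm2. Mice were under 2.5% isoflurane anesthesia, and fluorescence images were taken after 0, 10, 20 and 30 min irradiation.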

Mus musculus [3] = experiment: Biodistribution in nu/nu mouse at 24 umol/kg, ip followed by irradiation with diode laser light for 1.5 hrs by optical imaging analysis; format: ADME, organism-based; conditions: in vivo, TDE = time-dependent effect; method in brief: as §2
Colon 26 (Mus musculus) [4] = experiment: Prodrug conversion in mouse Colon 26 cells assessed as death of neighboring cells at 50 nM incubated for 24 hrs followed by irradiation with diode laser light for 15 mins measured after 48 hrs by Calcein AM live cell staining assay; conditions: colon 26, 0.05 µM
MCF7 [5] = experiment: Ratio of IC50 for darktoxicity against human MCF7 cells to IC50 for cytotoxicity against human MCF7 cells in presence of diode laser light; format: functional
Mus musculus [6] = experiment: Toxicity in mouse Colon 26 cells allografted BALB/c mouse assessed as change in body weight at 2 to 4 umol/kg, ip qd for 2 days measured 30 mins post irradiation with diode laser light; format: organism-based; conditions: in vivo
Method in brief: (§3)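 Colon 26 cells (2 × 10^6 in PBS) were implanted sc in the lower back-neck of 4–6-week-old BALB/c mice. Mice were used once tumors reached 3–5 mm diameter. Doses came from DMSO stocks diluted in 1% Tween 80/5% dextrose and filtered, given as 200 μL ip daily on days 0, 1 and 2. After 1.5 h mice were anesthetized (ketamine/xylazine) and tumors irradiated at 690 nm, 200 mW/cm2 for 30 min (360 J/cm2). Tumor volume was lw2/2 by caliper, and body weight was followed. Groups had six mice; control had three.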

Colon 26 [7] = experiment: Antitumor activity against mouse Colon 26 cells allografted in BALB/c mouse at 2 umol/kg, ip qd for 2 days measured 30 mins post irradiation with diode laser light; format: functional, organism-based; method in brief: as §3
Tubulin (Homo sapiens) [8] = biological target: T1, Tubulin (Homo sapiens) (UniProt P68371+Q9H4B7+P0DPH7+P68366+Q13509+Q71U36+P04350+Q3ZCM7+P07437+P68363+Q9BQE3+Q6PEY2+Q13885+Q9BVA1+Q9BUF5); experiment: Inhibition of tubulin polymerization (unknown origin) at 3 uM after 20 mins by fluorescence plate reader analysis; format: protein-complex assay
MCF7 [9] = experiment: Cytotoxicity against human MCF7 cells incubated for 24 hrs followed by irradiated with diode laser light for 30 mins; format: functional, cell-based; conditions: MCF7, light or radiation study; method in brief: as §1
Tubulin (Homo sapiens) [10] = biological target: T1, Tubulin (Homo sapiens); experiment: Inhibition of tubulin polymerization (unknown origin) at 3 uM after 1 hr by fluorescence plate reader analysis; format: protein-complex assay
Method in brief: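 Kit-based fluorescence assay: tubulin plus GTP in buffer with test agent at 3 μM final, incubated at 37 °C. Polymerization was monitored kinetically at ex 360/em 450 nm against a vehicle-only control. Inhibition was assessed after 1 h incubation, as mean ± SD of three experiments.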

Colon 26 [11] = experiment: Antitumor activity against mouse Colon 26 cells allografted in BALB/c mouse at 4 umol/kg, ip qd for 2 days measured 30 mins post irradiation with diode laser light; format: functional, organism-based; method in brief: as §3
Colon 26 (Mus musculus) [12] = experiment: Prodrug conversion in mouse Colon 26 cells assessed as death of neighboring cells at 5 uM incubated for 24 hrs followed by irradiation with diode laser light for 15 mins measured after 48 hrs by Calcein AM live cell staining assay; conditions: colon 26, 5 µM
Tubulin (Homo sapiens) [13] = biological target: T1, Tubulin (Homo sapiens); experiment: Inhibition of tubulin polymerization (unknown origin) at 3 uM after 1 hr by fluorescence plate reader analysis

Row | inhibition (Tubulin (Homo sapiens) [8]) | inhibition (Tubulin (Homo sapiens) [10]) [%] | Compound | IC50 (MCF7 [1]) [nM] | Ratio IC50 (MCF7 [5]) | IC50 (MCF7 [9]) [nM] | further results
1 |  |  | COc1ccc(/C=C\c2cc(OC)c(OC)c(OC)c2)cc1O [COMBRETASTATIN A4] | 9 |  |  | 
2 |  |  | CCN(CC)c1ccc2c(-c3ccccc3C(=O)OCN3CCN(/C=C/OC(=O)COc4ccc(-c5c6nc(c(-c7ccccc7)c7ccc(s7)c(-c7ccccc7)c7nc(c(-c8ccccc8)c8ccc5s8)C=C7)C=C6)cc4)CC3)c3ccc(=[N+](CC)CC)cc-3oc2c1.[Cl-] |  |  |  | Drug uptake (Mus musculus [2]): Active; Drug uptake (Mus musculus [3]): tde
3 | inactive | 6 | COc1ccc(/C=C\c2cc(OC)c(OC)c(OC)c2)cc1OC(=O)/C=C/N1CCC(COC(=O)COc2ccc(-c3c4nc(c(-c5ccccc5)c5ccc(s5)c(-c5ccccc5)c5nc(c(-c6ccccc6)c6ccc3s6)C=C5)C=C4)cc2)CC1 | 164 | 6 | 28 | Drug metabolism (Colon 26 (Mus musculus) [4]): Active; Activity (Mus musculus [6]): Non-toxic; Activity (Colon 26 [7]): Active; Activity (Colon 26 [11]): Active
4 |  |  | O=C(O)COc1ccc(-c2c3nc(c(-c4ccccc4)c4ccc(s4)c(-c4cccs4)c4nc(c(-c5ccc(OCC(=O)O)cc5)c5ccc2s5)C=C4)C=C3)cc1 |  |  |  | Drug metabolism (Colon 26 (Mus musculus) [12]): Not Active
5 |  |  | CC(=O)O[C@H]1C(=O)[C@@]2(C)[C@H]([C@H](OC(=O)c3ccccc3)[C@]3(O)C[C@H](OC(=O)[C@H](O)[C@@H](NC(=O)c4ccccc4)c4ccccc4)C(C)=C1C3(C)C)[C@]1(OC(C)=O)CO[C@@H]1C[C@@H]2O |  |  |  | inhibition (Tubulin (Homo sapiens) [13]): Active
6 | inactive | 9 | COc1ccc(/C=C\c2cc(OC)c(OC)c(OC)c2)cc1OCCCN1CCN(C(=O)COc2ccc(-c3c4nc(c(-c5ccccc5)c5ccc(s5)c(-c5ccccc5)c5nc(c(-c6ccccc6)c6ccc3s6)C=C5)C=C4)cc2)CC1 | 1800 | 1.7 | 1060 | 
